Values after ≈ are worked out from the molar mass of the structure shown. Active and inactive are the calls of the source. The rule behind the calls is not given here.
Legend:
[1] = Antioxidant activity assessed as Fe (II) equivalent of (TPTZ)2Fe3+ reducing activity after 4 mins by FRAP assay; assay type: functional
How it was run: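 FRAP reagent made from TPTZ and FeCl₃ in aqueous acetate buffer. Reagent and diluted sample mixed in a cuvette; absorbance of the blue Fe²⁺ complex at 593 nm read exactly 4 min later at 25.0 °C. Four or five sample concentrations tested. Slope of absorbance vs concentration divided by the FeSO₄ standard slope gives activity in mmol equiv Fe²⁺.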

[2] = Antioxidant activity assessed as trolox equivalent of ABTS radical scavenging activity at pH 7.4 after 6 mins by TEAC assay; assay type: functional
How it was run: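 ABTS radical cation preformed with K₂S₂O₈ in PBS, pH 7.4. Diluted radical solution mixed with sample dissolved in DMSO; absorbance at 734 nm read exactly 6 min later at 30.0 °C. A DMSO blank was run, and the Trolox standard was treated the same way and checked before each series. Activity is given as a ratio to Trolox with its standard error.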

[3] = Antioxidant activity assessed as resorcinol equivalent of peroxy radical scavenging activity at pH 2.2 by BR assay; assay type: functional
How it was run: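 Briggs-Rauscher oscillating reaction thermostated at 25.0 °C. The resorcinol standard line was checked before each series. Relative antioxidant activity is taken from the sample and resorcinol concentrations that give the same effect.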

[4] = tested on: Radical scavenging activity; experiment: Antioxidant activity assessed as trolox equivalent of DPPH radical scavenging activity after 15 mins by spectroscopic analysis; assay type: functional
How it was run: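 Absorbance at 515 nm of methanolic DPPH radical read before (A₀) and 15 min after (Af) adding sample. Inhibition % = (1 − Af/A₀) × 100. Plots of % inhibition vs concentration were fitted with lines through the origin and compared with the Trolox standard.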

Staphylococcus aureus = experiment: Antibacterial activity against methicillin-resistant Staphylococcus aureus clinical isolates from cystic fibrosis patients assessed as growth inhibition by CLSI broth microdilution method
[5] = tested on: Radical scavenging activity; experiment: Antioxidant activity assessed as trolox equivalent of DPPH radical scavenging activity by spectroscopic analysis; assay type: functional
[6] = Antioxidant activity of the compound by voltammetric analysis; assay type: functional

In the case of `CCOCOc1c(OC)cc(C(=O)O[C@H](C)[C@H]2C(=O)N(SC)[C@@H]2OC(C)=O)cc1OC`, the Activity [1] was “inactive”, the Activity [2] was “inactive” and the Activity [3] was 0.7 µM. For the same compound, the Activity [4] was “inactive”.

In the case of `CSN1C(=O)[C@H]([C@@H](C)O)[C@H]1SC(C)=O`, the Activity [1] was “inactive”, the Activity [2] was “inactive” and the Activity [3] was “inactive”. For the same compound, the Activity [4] was “inactive”, the MIC50 (Staphylococcus aureus) was 64 µg/mL (≈ 272 µM) and the MIC90 (Staphylococcus aureus) was 128 µg/mL (≈ 544 µM).

In the case of `CSN1C(=O)CC1SC(C)=O` (stereo not drawn), the Activity [1] was “inactive”, the Activity [2] was “inactive” and the Activity [3] was “inactive”. For the same compound, the Activity [4] was “inactive”, the MIC (Staphylococcus aureus) was 16 µg/mL (≈ 83.6 µM) and the MIC50 (Staphylococcus aureus) was 16 µg/mL (≈ 83.6 µM). It also gave an MIC90 (Staphylococcus aureus) of 32 µg/mL (≈ 167 µM).

For `CSN1C(=O)[C@H]([C@@H](C)O)[C@H]1OC(C)=O`, the Activity [1] was “inactive”, the Activity [2] was “inactive” and the Activity [3] was “inactive”. For the same compound, the Activity [4] was “inactive”, the MIC50 (Staphylococcus aureus) was 64 µg/mL (≈ 292 µM) and the MIC90 (Staphylococcus aureus) was > 128 µg/mL.

Compound `O=C1O[C@H]([C@@H](O)CO)C(O)=C1O` has an Activity [5] of 1100 µM.

In the case of `CSN1CCC1=O`, the Activity [6] was “inactive”.

In the case of `CSN1C(=O)[C@H]([C@@H](C)OC(=O)/C=C/c2ccc(O)c(O)c2)[C@H]1OC(C)=O`, the Activity [1] was 1.98 mmol, the Activity [2] was 0.98 mmol and the Activity [3] was 1.95 µM. It also gave an Activity [4] of 1.23 mmol, an MIC50 (Staphylococcus aureus) of 64 µg/mL (≈ 168 µM) and an MIC90 (Staphylococcus aureus) of 64 µg/mL (≈ 168 µM).

With `CC(=O)SC1CC(=O)N1` (stereo not drawn) the Activity [6] was “inactive”, the Activity [1] was “inactive” and the Activity [2] was “inactive”. For the same compound, the Activity [3] was “inactive”, the Activity [4] was “inactive” and the MIC50 (Staphylococcus aureus) was 32 µg/mL (≈ 220 µM). It also gave an MIC90 (Staphylococcus aureus) of 64 µg/mL (≈ 441 µM).

`COc1cc(C(=O)O[C@H](C)[C@H]2C(=O)N(SC)[C@@H]2OC(C)=O)cc(OC)c1O` showed an Activity [1] of 0.19 mmol, an Activity [2] of 0.037 mmol and an Activity [3] of 1.8 µM. It also gave an Activity [4] of 0.0091 mmol, an MIC50 (Staphylococcus aureus) of 64 µg/mL (≈ 160 µM) and an MIC90 (Staphylococcus aureus) of 128 µg/mL (≈ 320 µM).

With `CO/N=C(\C(=O)N[C@@H]1C(=O)N2C(C(=O)O)=C(CSc3nc(=O)c(O)nn3C)CS[C@H]12)c1csc(N)n1` [CEFTRIAXONE] the MIC50 (Staphylococcus aureus) was 8 µg/mL (≈ 14.4 µM) and the MIC90 (Staphylococcus aureus) was > 128 µg/mL.

With VITAMIN E the Activity [5] was 500 µM.

With `CSN1C(=O)[C@H]([C@@H](C)OC(=O)c2ccc(O)c(O)c2)[C@H]1OC(C)=O` the Activity [1] was 1.91 mmol, the Activity [2] was 1.23 mmol and the Activity [3] was 0.38 µM. The Activity [4] was 1.96 mmol, the MIC50 (Staphylococcus aureus) was 128 µg/mL (≈ 360 µM) and the MIC90 (Staphylococcus aureus) was > 128 µg/mL.

For `CSN1C(=O)C[C@@H]1OC(C)=O`, the Activity [1] was “inactive”, the Activity [2] was “inactive” and the Activity [3] was “inactive”. The Activity [4] was “inactive”, the MIC (Staphylococcus aureus) was 32 µg/mL (≈ 183 µM) and the MIC50 (Staphylococcus aureus) was 32 µg/mL (≈ 183 µM). The MIC90 (Staphylococcus aureus) was 64 µg/mL (≈ 365 µM).

In the case of `CO/N=C(\C(=O)N[C@@H]1C(=O)N2C(C(=O)O)=C(COC(C)=O)CS[C@H]12)c1csc(N)n1` [CEFOTAXIME], the MIC50 (Staphylococcus aureus) was 128 µg/mL (≈ 281 µM) and the MIC90 (Staphylococcus aureus) was > 128 µg/mL.

With `CC(O[Si](C)(C)C(C)(C)C)[C@H]1C(=O)N/C1=C\C(=O)Sc1ccccc1` (stereo partly drawn) the Activity [6] was “inactive”.
